Assays:
Caco-2 = Caco-2 bi-directional permeability assay; assay type: in vitro ADME
hERG channels = hERG channels (Homo sapiens, UniProt Q12809); experiment: hERG channel block; assay type: biochemical; conditions: at a concentration of 10 μM or below
MeV RdRp = MeV RdRp (Measles virus, UniProt P12576); experiment: Plasmid-based mini-replicon luciferase assay of RdRp activity in BSR-T7/5 cells; assay type: cell-based; conditions: 36 hours post-transfection; averages of three experiments
How it was run: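 BSR-T7/5 cells were transfected with plasmids encoding MeV L, N and P plus a firefly luciferase minigenome reporter, then incubated with a range of test compound concentrations or vehicle. Luciferase activity in cell lysates was read 36 h post-transfection and expressed relative to vehicle-treated samples. Dose-response inhibition curves were generated from the mean of three experiments ± SD.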

[1] = test system: bacterial reverse mutation; experiment: Non-GLP in vitro bacterial reverse mutation; assay type: cell-based

Chain of MeV RdRp (P12576 whole entry): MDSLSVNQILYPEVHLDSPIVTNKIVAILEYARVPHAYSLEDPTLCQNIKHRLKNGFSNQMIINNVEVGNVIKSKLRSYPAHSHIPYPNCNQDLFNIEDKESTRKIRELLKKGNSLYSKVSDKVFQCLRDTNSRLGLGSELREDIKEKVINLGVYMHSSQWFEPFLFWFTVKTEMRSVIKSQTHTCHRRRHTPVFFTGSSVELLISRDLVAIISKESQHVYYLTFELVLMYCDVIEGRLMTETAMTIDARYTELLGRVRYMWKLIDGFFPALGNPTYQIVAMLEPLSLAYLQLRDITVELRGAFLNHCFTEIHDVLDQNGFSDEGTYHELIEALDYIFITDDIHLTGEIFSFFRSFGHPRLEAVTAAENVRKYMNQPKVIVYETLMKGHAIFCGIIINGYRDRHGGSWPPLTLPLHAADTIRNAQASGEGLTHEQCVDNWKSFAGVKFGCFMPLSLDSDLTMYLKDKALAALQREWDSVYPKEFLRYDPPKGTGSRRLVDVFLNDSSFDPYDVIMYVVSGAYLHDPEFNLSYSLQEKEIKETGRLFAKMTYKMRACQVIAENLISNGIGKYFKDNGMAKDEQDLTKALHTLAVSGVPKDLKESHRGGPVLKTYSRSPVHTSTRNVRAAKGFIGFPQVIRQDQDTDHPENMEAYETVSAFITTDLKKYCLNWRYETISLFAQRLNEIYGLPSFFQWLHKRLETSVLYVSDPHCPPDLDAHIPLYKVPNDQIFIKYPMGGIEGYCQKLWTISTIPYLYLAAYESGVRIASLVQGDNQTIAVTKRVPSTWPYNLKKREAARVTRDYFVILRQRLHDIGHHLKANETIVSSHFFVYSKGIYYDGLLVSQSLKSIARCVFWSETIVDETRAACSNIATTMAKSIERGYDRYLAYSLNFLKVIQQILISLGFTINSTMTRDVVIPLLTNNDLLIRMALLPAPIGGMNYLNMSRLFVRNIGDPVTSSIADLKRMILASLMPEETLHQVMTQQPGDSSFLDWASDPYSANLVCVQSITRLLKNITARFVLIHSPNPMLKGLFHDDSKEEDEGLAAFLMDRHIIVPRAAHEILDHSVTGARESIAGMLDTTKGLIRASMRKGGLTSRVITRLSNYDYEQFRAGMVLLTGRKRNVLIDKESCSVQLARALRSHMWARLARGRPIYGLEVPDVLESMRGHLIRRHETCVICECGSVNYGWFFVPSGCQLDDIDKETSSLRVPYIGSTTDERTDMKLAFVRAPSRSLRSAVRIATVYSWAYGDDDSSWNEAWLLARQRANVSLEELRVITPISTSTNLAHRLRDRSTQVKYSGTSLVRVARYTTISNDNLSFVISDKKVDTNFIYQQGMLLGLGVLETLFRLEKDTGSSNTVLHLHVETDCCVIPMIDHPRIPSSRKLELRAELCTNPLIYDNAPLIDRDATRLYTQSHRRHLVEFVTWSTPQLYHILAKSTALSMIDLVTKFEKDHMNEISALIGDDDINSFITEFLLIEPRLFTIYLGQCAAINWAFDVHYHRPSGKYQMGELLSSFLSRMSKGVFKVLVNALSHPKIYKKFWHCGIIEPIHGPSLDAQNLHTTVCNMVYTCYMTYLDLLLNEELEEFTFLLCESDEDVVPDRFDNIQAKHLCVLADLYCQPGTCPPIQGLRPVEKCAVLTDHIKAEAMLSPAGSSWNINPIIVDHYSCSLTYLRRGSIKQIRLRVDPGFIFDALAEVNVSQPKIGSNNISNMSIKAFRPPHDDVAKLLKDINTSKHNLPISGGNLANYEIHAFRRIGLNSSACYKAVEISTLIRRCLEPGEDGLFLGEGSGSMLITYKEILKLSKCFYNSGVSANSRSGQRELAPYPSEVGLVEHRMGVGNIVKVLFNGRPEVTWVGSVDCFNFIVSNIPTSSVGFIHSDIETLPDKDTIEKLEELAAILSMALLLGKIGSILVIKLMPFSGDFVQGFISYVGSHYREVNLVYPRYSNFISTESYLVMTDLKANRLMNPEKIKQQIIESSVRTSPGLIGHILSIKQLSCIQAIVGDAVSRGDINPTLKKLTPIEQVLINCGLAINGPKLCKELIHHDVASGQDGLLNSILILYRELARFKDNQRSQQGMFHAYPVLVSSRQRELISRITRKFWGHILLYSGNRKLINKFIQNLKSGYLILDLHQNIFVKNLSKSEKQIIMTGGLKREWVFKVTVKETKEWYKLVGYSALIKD
Chain of MeV RdRp (P03422 whole entry, further chain): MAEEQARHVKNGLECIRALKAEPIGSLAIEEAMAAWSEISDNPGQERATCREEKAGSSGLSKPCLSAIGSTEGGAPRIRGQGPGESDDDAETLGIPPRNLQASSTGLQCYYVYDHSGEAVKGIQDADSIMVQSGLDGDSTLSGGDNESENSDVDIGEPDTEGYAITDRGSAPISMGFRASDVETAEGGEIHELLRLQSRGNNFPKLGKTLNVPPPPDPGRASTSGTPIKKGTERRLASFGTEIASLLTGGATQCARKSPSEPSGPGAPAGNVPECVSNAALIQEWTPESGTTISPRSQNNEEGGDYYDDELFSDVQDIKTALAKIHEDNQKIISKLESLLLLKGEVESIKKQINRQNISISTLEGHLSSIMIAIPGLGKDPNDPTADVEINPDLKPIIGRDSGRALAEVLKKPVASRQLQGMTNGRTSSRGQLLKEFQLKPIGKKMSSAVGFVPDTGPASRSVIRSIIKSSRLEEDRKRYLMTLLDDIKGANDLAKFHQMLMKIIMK
Chain of hERG channels (Q12809 whole entry): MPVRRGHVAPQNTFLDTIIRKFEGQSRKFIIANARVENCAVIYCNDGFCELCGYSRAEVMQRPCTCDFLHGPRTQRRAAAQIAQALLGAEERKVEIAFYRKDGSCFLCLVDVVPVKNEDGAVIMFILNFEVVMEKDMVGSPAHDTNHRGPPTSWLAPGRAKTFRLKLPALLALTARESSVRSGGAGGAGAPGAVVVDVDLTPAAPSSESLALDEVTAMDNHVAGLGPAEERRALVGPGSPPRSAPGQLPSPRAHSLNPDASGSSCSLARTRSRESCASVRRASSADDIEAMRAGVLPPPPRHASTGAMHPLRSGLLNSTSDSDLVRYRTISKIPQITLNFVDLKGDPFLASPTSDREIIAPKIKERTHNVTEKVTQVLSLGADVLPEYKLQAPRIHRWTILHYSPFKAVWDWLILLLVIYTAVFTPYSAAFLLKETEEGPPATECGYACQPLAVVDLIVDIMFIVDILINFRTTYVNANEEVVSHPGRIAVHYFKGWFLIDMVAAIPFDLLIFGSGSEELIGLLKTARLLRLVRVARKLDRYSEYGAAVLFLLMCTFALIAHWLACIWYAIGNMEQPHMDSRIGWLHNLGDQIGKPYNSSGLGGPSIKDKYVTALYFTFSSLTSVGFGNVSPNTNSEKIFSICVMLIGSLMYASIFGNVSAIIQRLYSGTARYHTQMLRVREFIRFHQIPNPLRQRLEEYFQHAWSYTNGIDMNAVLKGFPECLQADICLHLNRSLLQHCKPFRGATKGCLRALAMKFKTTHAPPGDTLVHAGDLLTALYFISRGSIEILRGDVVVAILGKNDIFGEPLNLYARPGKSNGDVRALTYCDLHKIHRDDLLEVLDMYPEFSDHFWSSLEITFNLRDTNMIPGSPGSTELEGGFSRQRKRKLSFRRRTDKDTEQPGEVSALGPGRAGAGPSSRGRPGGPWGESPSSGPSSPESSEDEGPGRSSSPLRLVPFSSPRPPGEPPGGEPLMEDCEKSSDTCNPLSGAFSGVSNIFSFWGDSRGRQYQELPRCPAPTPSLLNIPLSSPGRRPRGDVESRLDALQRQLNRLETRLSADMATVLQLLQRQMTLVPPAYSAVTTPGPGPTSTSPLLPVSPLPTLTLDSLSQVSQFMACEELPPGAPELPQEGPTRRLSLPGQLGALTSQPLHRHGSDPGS

Compound | permeability (Caco-2) | hERG channel block (hERG channels) | inhibition of viral RdRp activity (relative luciferase activity) (MeV RdRp) | mutagenicity (Ames) [1]
Cn1nc(C(F)(F)F)cc1C(=O)Nc1ccc(S(=O)(=O)N2CCCCC2)cc1 [Compound 2] | high permeability | did not block | dose-dependent inhibition | non-mutagenic
Cn1nc(C(F)(F)F)cc1C(=O)Nc1ccc(S(=O)(=O)N2CCCC[C@H]2CCN2CCOCC2)cc1 [Compound 2o, (S)-1-methyl-N-(4-((2-(2-morpholinoethyl)piperidin-1-yl)sulfonyl)phenyl)-3-(trifluoromethyl)-1H-pyrazole-5-carboxamid] | high permeability | – | dose-dependent inhibition | –

Source: paper PMC3701436 (Journal of medicinal chemistry, 2012)
